Source: PubChem (Broad Institute)
PAX8 inh HTS: inhibitors of PAX8-driven TPO luciferase reporter, primary screen, RMG-I cells, single concentration | SteadyGlo, 24 h | inhibition, % at 12.6 µM | actives 1.2% (n = 360,000) | AID 652154, 2013;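 active = mean replicate inhibition at least 60% with every replicate also reaching 60%; inconclusive = only one of the two criteria is met; inactive = mean below 60% and not all replicates reaching 60%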;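 note: luciferase light reporting Pax8 driven TPO promoter activity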
Env fusion inh: inhibitors of HIV-1 Env-driven cell-cell fusion, primary screen, HeLa-JRFL effector, CEM21 target cells, luciferase; inhibition, % at 12.3 µM; actives 1.1% (n = 360,000); AID 651610, 2012;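 active = mean replicate inhibition score of at least 50 and every replicate individually at or above 50; inconclusive = only one of the two criteria met; inactive = mean below 50 and not all replicates reaching 50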
dFosB act: activators of delta FosB homodimer, primary screen, biochemical, fluorescence polarization, TAMRA-CDK5 oligo, single point. Protein FosB (Mus musculus), P13346. purified delta FosB; percent of positive-control signal above neutral wells. activation, % at 25 µM. actives 0.99% (n = 340,000). AID 493131, 2011;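 active = mean activation above about 17%, with every replicate also reaching it, limit read from the data, passing the limit was not always enough; inconclusive = only one of the two conditions met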
CDK5 p35 inh: inhibitors of human CDK5/p35 kinase, primary screen, biochemical, single concentration; AID 488839, 2010; actives 0.01% (n = 330,000); Recombinant CDK5/p35, ADP-Glo luminescence, 60 min; inhibition, % at 10 µM;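 active = highest replicate inhibition of at least 50% and at least 75% of replicates reaching 50%; inconclusive = only one of the two criteria met; inactive = both criteria failed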
Target sequence (Q00535 whole entry, looked up): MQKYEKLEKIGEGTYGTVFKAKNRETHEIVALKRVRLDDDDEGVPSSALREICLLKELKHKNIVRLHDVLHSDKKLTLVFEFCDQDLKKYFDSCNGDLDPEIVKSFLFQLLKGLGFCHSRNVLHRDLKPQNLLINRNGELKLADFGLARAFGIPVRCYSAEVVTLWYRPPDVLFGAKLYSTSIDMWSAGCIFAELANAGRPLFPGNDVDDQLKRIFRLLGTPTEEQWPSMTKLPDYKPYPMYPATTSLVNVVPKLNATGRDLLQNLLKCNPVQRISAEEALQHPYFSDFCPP
Target sequence (Q15078 whole entry, looked up): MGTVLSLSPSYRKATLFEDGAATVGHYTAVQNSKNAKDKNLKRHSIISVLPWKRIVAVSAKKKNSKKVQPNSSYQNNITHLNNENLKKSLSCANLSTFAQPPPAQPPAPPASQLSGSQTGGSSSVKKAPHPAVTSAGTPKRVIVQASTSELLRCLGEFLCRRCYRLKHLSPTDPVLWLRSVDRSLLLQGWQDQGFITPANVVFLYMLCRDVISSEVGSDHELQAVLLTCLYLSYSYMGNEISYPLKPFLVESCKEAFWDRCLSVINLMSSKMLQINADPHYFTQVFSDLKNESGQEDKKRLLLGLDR
Cneo AK release: Cryptococcus neoformans cell lysis inducers, primary screen, AK release luminescence, single concentration; C. neoformans lysis, adenylate kinase release luminescence, 4 h; normalised: neutral wells 0, clomiphene wells 100; lysis activity, % at 15 µM; actives 0.2% (n = 360,000); AID 651654, 2012;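 active = mean lysis activity across replicates of at least 80%, whatever share of replicates individually reach that level; inactive = mean lysis activity below 80%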
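Test system: log-phase Cryptococcus neoformans yeast cells; Quantity: yeast cell density of 5 × 10^6 cells/mL; Buffer or medium: YPD; Doses: single compound concentration per well; Timing: 4 h at 37 °C static, read 1 h later; Measured by: AK luminescence; Read-out basis: lysis from increased AK signal; Control set: Clomiphene as positive control.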
GSIS activator: GLuc luminescence reporter in INS-1E cells, primary screen for activators of glucose-dependent secretion of insulin. INS-1E GLuc reporter insulin secretion, 2-3 h. activation, % at 16.6 µM. actives 0.61% (n = 370,000). AID 743287, 2014;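 active = lowest replicate activation of at least 40%, so every replicate reaches that level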
Each line names hits and unclear results; the compound was inactive in the other large screens; [ ] = another dose, or the depositor's remark. This is a sample that favours compounds with a hit; in the whole collection about 2.9% have one here.

S=C1SCN(Cc2cccnc2)CN1Cc1cccnc1	PAX8 inh HTS 92.6 (no result: Cneo AK release, GSIS activator)
COc1ccc(CN(C)C[C@H]2OCCCC[C@H](C)Oc3ccc(NS(=O)(=O)c4ccc(Cl)cc4)cc3C(=O)N([C@@H](C)CO)C[C@@H]2C)cc1	none (no result: dFosB act, CDK5 p35 inh)
O=C(NCC[C@@H]1CC[C@H](NS(=O)(=O)c2cccc(F)c2)[C@H](CO)O1)C1CCCCC1	none (no result: dFosB act, CDK5 p35 inh)
C[C@@H]1CCCCO[C@@H](CN(C)C)[C@H](C)CN([C@H](C)CO)C(=O)c2cc(NC(=O)Nc3ccc(C(F)(F)F)cc3)ccc2O1	PAX8 inh HTS 62.9 (no result: dFosB act, CDK5 p35 inh)
C[C@@H]1CN([C@@H](C)CO)C(=O)c2cc(C#CC3(O)CCCC3)cnc2O[C@@H]1CN(C)C(=O)CC1CC1	none (no result: PAX8 inh HTS, dFosB act, CDK5 p35 inh)
C[C@H]1CN([C@@H](C)CO)C(=O)c2cccc(NC(=O)C3CC3)c2O[C@H]1CN(C)Cc1ccccc1	none (no result: Env fusion inh, dFosB act, CDK5 p35 inh)
C[C@@H]1CN([C@H](C)CO)C(=O)c2cc(N(C)C)ccc2O[C@@H]1CN(C)C(=O)Nc1ccccc1	none (no result: Env fusion inh, dFosB act, CDK5 p35 inh)
COc1cc2[nH]c(=O)n(CCC(=O)N3CCC(N4CCCCC4)CC3)c(=O)c2cc1OC	none
CSc1cccc(NC(=O)C2CCCN2S(=O)(=O)c2ccc(Br)s2)c1 (configuration not stated)	Env fusion inh 60 (no result: PAX8 inh HTS, GSIS activator)
Cc1ccc(-c2cnc3c(c2)C(=O)N([C@@H](C)CO)C[C@H](C)[C@@H](CN(C)Cc2ccccc2C(=O)O)O3)cc1	none (no result: PAX8 inh HTS, dFosB act, CDK5 p35 inh)
COc1ccc(C(=O)Nc2nnc(-c3ccco3)s2)cc1	GSIS activator 52 (no result: PAX8 inh HTS, Env fusion inh)
CCC(=O)N1C[C@H](C)[C@H](OC)CN(C)C(=O)c2cc(NC(=O)C3CCOCC3)ccc2OC[C@H]1C	none (no result: Env fusion inh, dFosB act, CDK5 p35 inh)
COc1cc(NC(C)=O)ccc1-c1cc2ccccc2oc1=O	none (no result: Cneo AK release)
COc1ccc(-[n+]2c(C)cc(/C=C3\Sc4ccccc4N3C)cc2C)cc1	PAX8 inh HTS 80, dFosB act 29 (no result: Cneo AK release)
C[C@H]1CN([C@@H](C)CO)C(=O)c2cc(NC(=O)c3ccncc3)ccc2O[C@@H]1CN(C)S(C)(=O)=O	none (no result: dFosB act, CDK5 p35 inh)
CCN1/C(=C/C=C/c2oc3ccc(-c4ccccc4)cc3[n+]2CC)Oc2ccc(-c3ccccc3)cc21	PAX8 inh HTS 98, Env fusion inh 77
C[C@@H]1CCCCO[C@H](CN(C)S(=O)(=O)c2ccc(Cl)cc2)[C@@H](C)CN([C@@H](C)CO)C(=O)c2cc(NC(=O)Nc3ccc(C(F)(F)F)cc3)ccc2O1	PAX8 inh HTS 82 (no result: dFosB act, CDK5 p35 inh)
Cc1noc(C)c1NC(=O)N[C@@H]1CC[C@@H](CC(=O)Nc2ccc(-c3ccccc3)cc2)O[C@H]1CO	none (no result: dFosB act, CDK5 p35 inh)
Cc1ccc(-c2cc(C(=O)Nc3ccc(S(=O)(=O)Nc4ncccn4)cc3)[nH]n2)c(O)c1C	none
C/C(=N\NC(=O)CSc1nc2ccccc2o1)c1ccc(O)cc1	none
O=S(=O)(Nc1nc2ccccc2nc1Nc1cccc(S(=O)(=O)N2CCCCC2)c1)c1ccccc1	Env fusion inh 77
C[C@@H]1CCCCO[C@H](CN(C)S(=O)(=O)c2ccc(Cl)cc2)[C@H](C)CN([C@@H](C)CO)C(=O)c2cc(NC(=O)Nc3ccc(F)cc3)ccc2O1	PAX8 inh HTS 70 (no result: dFosB act, CDK5 p35 inh)
C[C@@H]1CN([C@H](C)CO)S(=O)(=O)c2ccc(-c3ccccc3F)cc2O[C@@H]1CN(C)CC1CC1	none (no result: PAX8 inh HTS, dFosB act, CDK5 p35 inh)
O=C(N[C@H]1CC[C@H](CCn2cc(-c3ccc(F)cc3)nn2)O[C@@H]1CO)c1cnccn1	none (no result: dFosB act, CDK5 p35 inh)
C[C@@H]1CN([C@@H](C)CO)C(=O)c2cc(N(C)C)ccc2O[C@@H](C)CCCCO[C@H]1CN(C)S(=O)(=O)c1ccc(F)cc1	PAX8 inh HTS 87.7 (no result: dFosB act, CDK5 p35 inh)
COc1ccccc1-c1cc(NC=O)c2ncc(-c3cccc(C(C)=O)c3)n2c1	Env fusion inh 67 (no result: PAX8 inh HTS, dFosB act, CDK5 p35 inh, GSIS activator)
COc1ccccc1NS(=O)(=O)c1cccc(NC(=O)Nc2cccc(Cl)c2)c1	Env fusion inh 45 (no result: Cneo AK release)
CCN1/C(=C/c2ccc3cc(C)ccc3[n+]2CC)Sc2ccccc21	PAX8 inh HTS 93, dFosB act 52 (no result: Cneo AK release)
COc1ccc(C2CC(=O)C(c3ccc(C)cc3)=CN2Cc2ccccc2)cc1 (configuration not stated)	GSIS activator 159 (no result: dFosB act, CDK5 p35 inh, Cneo AK release)
OC[C@H]1[C@@H](c2ccccc2)[C@@H](CNCC2CCC2)N1CC1CC1	none (no result: Env fusion inh, dFosB act, CDK5 p35 inh)
CCN(CC)S(=O)(=O)c1cc([N+](=O)[O-])ccc1NNC(=O)Nc1ccc(F)cc1	Env fusion inh 57 (no result: PAX8 inh HTS, GSIS activator)
C=CCC[C@H](Cc1ccc(F)cc1)C(=O)O[C@H](CNC(=O)[C@@H](CC=C)CC(=O)N(CCO)Cc1ccccc1)c1ccccc1	Env fusion inh 129
O=C(c1nnsc1S(=O)(=O)c1ccc(Cl)cc1)N1CCOCC1	PAX8 inh HTS 93.4 (no result: Cneo AK release)
CC(C)CC#Cc1cnc2c(c1)C(=O)N([C@H](C)CO)C[C@@H](C)[C@H](CN(C)C(=O)c1cccnc1)O2	none (no result: PAX8 inh HTS, dFosB act, CDK5 p35 inh)
CCC(=O)NCCc1nc(-c2ccccc2)no1	Env fusion inh 60 (no result: GSIS activator)
Cc1noc(C)c1S(=O)(=O)N(C)C[C@@H]1Oc2ccc(NS(=O)(=O)c3ccc(Cl)cc3)cc2CC(=O)N([C@@H](C)CO)C[C@H]1C	none (no result: dFosB act, CDK5 p35 inh)
